# Measurements as given in ChEMBL document CHEMBL5625195, “Identification of novel tetrahydroquinoxaline derived phenyl ureas as modulators of the hepatitis B virus nucleocapsid assembly” (Eur J Med Chem, 2023).
# How the values were obtained:
# Hepatitis B virus [1] = test: Antiviral activity against HBV infected in AML12HBV10 cells assessed as reduction viral replication incubated for 48 hrs; type: functional, organism-based; details: AML12HBV10, 48 h
# How it was run: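 AML12HBV10 cells were seeded at 2 x 10^4 per well without tetracycline. After one day, 2-fold serial dilutions (10 μM to 0.08 μM) were applied for 48 h. Lysates were denatured, neutralized and dot-blotted, then hybridized with a 32P-labelled riboprobe specific for HBV minus-strand DNA and read by phosphorimager. EC50 was the concentration reducing HBV DNA by 50%.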
# [2] = Cytotoxicity against mouse AML12 cells assessed as reduction in cell viability incubated for 48 hrs by MTT assay; type: toxicity, cell-based; details: AML12 cells
# How it was run: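 Stable AML12HBV10 hepatocytes (AML12-derived), cultured without tetracycline, were exposed to 2-fold serial dilutions (50 μM to 1.56 μM) for 48 h. Viability was inspected microscopically and quantified by MTT. CC50 was the concentration lowering viability by 50%.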
# Hepatitis B virus [3] = test: Antiviral activity against HBV infected in HepDES19 cells assessed as reduction viral DNA incubated for 4 days by qPCR analysis; type: functional, organism-based; details: HepDES19, 96 h
# How it was run: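 HepDES19 (HepG2-derived, tetracycline-inducible HBV) cells in 24-well plates, cultured without tetracycline for 2 days, then mock or serial 2-fold compound dilutions for 4 more days. Cytoplasmic HBV core DNA was extracted and quantified by qPCR. EC50 came from triplicate biological experiments by regression.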
# [4] = Cytotoxicity against human HepDES19 cells assessed as reduction in cell viability incubated for 6 days by MTT assay; type: toxicity, cell-based; details: time 6 day
# How it was run: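 Tetracycline-free HepDES19 cells in 96-well plates were exposed to […] serial dilutions (50 μM to 0.39 μM) for 6 days. Viability was checked by microscopy and measured by MTT. CC50 was the concentration reducing viability by 50%.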
Structure (SMILES),EC50 (Hepatitis B virus [1]),CC50 at 48 h [2],EC50 (Hepatitis B virus [3]),CC50 at 144 h [4]
CC1CN(C(=O)Nc2ccc(F)c(Cl)c2)c2ccccc2N1 (stereo unspecified),> 10 µM,> 50 µM,,
O=C(Nc1ccc(F)c(Cl)c1)N1CCCCc2ccccc21,> 10 µM,> 100 µM,,
O=C(Nc1ccc(F)c(Cl)c1)C1CCNc2ccccc21 (racemic),> 10 µM,> 100 µM,,
CC1CNc2ccccc2N1C(=O)Nc1ccc(F)c(Cl)c1 (stereo unspecified),3.02 µM,> 100 µM,,
NC1CCN(C(=O)Nc2ccc(F)c(Cl)c2)c2ccccc21 (racemic),> 10 µM,> 100 µM,,
O=C(Nc1ccc(F)c(Cl)c1)N1CC(CN2CCOCC2)Nc2ccccc21 (stereo unspecified),> 10 µM,> 20 µM,,
O=C(Nc1ccc(F)c(Cl)c1)N1CCN[C@H]2CCCC[C@H]21 (relative stereo),> 10 µM,> 100 µM,,
O=C(Nc1ccc(F)c(Cl)c1)N1CC2(CCCC2)Nc2ccccc21,> 10 µM,> 100 µM,,
O=C(Nc1ccc(F)c(Cl)c1)N1c2ccccc2NCC1CN1CCOCC1 (stereo unspecified),7.3 µM,> 40 µM,,
CC(C)C1CNc2ccccc2N1C(=O)Nc1ccc(F)c(Cl)c1 (stereo unspecified),4.5 µM,> 100 µM,,
O=C(Nc1cccnc1)N1CCN(C(=O)Nc2ccc(F)c(Cl)c2)c2ccccc21,5.76 µM,> 100 µM,,
O=C(Nc1ccc(F)c(Cl)c1)c1cccc2c1OCCO2,,,1.02 µM,> 50 µM
O=C(Nc1ccc(F)c(C(F)F)c1)N1c2ccccc2NCC1CN1CCC(F)(F)CC1 (stereo unspecified),0.1 µM,> 50 µM,0.04 µM,29.3 µM
CC1(C)CCN(CC2CNc3ccccc3N2C(=O)Nc2ccc(F)c(Cl)c2)CC1 (stereo unspecified),> 10 µM,> 40 µM,,
O=C(Nc1ccc(F)c(Cl)c1)N1CC(c2ccccc2)Nc2ccccc21 (stereo unspecified),10 µM,> 50 µM,,
N#Cc1cc(NC(=O)N2c3ccccc3NCC2CN2CCC(F)(F)CC2)ccc1F (stereo unspecified),0.09 µM,> 50 µM,0.15 µM,> 50 µM
O=C(Nc1ccc(F)c(Cl)c1)N1CCN(C(=O)Nc2ccc(F)c(Cl)c2)[C@H]2CCCC[C@H]21,> 10 µM,> 100 µM,,
O=C(Nc1ccc(F)c(Cl)c1)N1CC(CN2CCC(F)(F)C2)Nc2ccccc21 (stereo unspecified),5.09 µM,> 100 µM,,
O=C(Nc1ccc(F)c(Cl)c1)N1CCN(C(=O)Nc2cc(Cl)c(F)cc2F)c2ccccc21,0.39 µM,> 20 µM,0.95 µM,16.8 µM
O=C(Nc1ccc(F)c(Cl)c1)N1CCN(CCCCF)c2ccccc21,> 10 µM,> 50 µM,,
O=C(NCc1cccc(Cl)c1)N1CCNc2ccccc21,8.07 µM,> 100 µM,,
O=C(Cc1ccc(F)c(Cl)c1)N1CCNc2ccccc21,> 10 µM,> 20 µM,,
O=C(Nc1ccc(F)c(Cl)c1)N1CCc2cccnc21,> 10 µM,> 25 µM,,
O=C(NCc1ccccc1)N1CCN(C(=O)Nc2ccc(F)c(Cl)c2)c2ccccc21,> 10 µM,> 20 µM,,
O=C(Nc1ccc(C(O)(C(F)(F)F)C(F)(F)F)cc1)N1CCNc2ccccc21,> 10 µM,> 20 µM,,
O=C1CN(C(=O)Nc2ccc(F)c(Cl)c2)c2ccccc2N1,> 10 µM,> 50 µM,,
O=C(Nc1ccc(F)c(Cl)c1)N1CC(CN2CCC(F)(F)CC2)Nc2ccccc21 (stereo unspecified),4.32 µM,> 100 µM,,
O=S(=O)(Nc1ccc(F)c(Cl)c1)N1CCNc2ccccc21,> 10 µM,> 100 µM,,
O=C(Nc1ccccc1)N1CCN(C(=O)Nc2ccc(F)c(Cl)c2)c2ccccc21,7.34 µM,> 12.5 µM,,

# The remaining compounds from weak to strong by EC50 (Hepatitis B virus [1]), led by results:
EC50 (Hepatitis B virus [1]),Structure (SMILES),CC50 at 48 h [2],EC50 (Hepatitis B virus [3]),CC50 at 144 h [4]
2.03 µM,O=C(Nc1ccc(F)c(Cl)c1)N1CC(CN2CCOCC2)N(C(=O)Nc2ccc(F)c(Cl)c2)c2ccccc21 (stereo unspecified),> 100 µM,,
1.78 µM,O=C(Nc1ccc(F)c(Cl)c1)N1CCNc2cc(F)c(F)cc21,> 100 µM,,
1.7 µM,O=C(Nc1ccc(F)c(Cl)c1)N1c2ccccc2NCC1CN1CCC(F)(F)C1 (stereo unspecified),> 100 µM,,
1.66 µM,[N-]=[N+]=Nc1ccc(NC(=O)N2CCNc3ccccc32)cc1Cl,> 100 µM,,
1.61 µM,O=C(Nc1ccc(F)c(Cl)c1)N1CC(CN2CCC(F)(F)CC2)N(C(=O)Nc2ccc(F)c(Cl)c2)c2ccccc21 (stereo unspecified),> 100 µM,,
1.55 µM,O=C(Nc1ccc(F)c(Cl)c1)N1CCCc2ccccc21,> 100 µM,,
1.14 µM,O=C(Nc1ccc(F)c(Cl)c1)N1CC(CN2CCC(F)(F)C2)N(C(=O)Nc2ccc(F)c(Cl)c2)c2ccccc21 (stereo unspecified),> 100 µM,,
1.13 µM,O=C(Nc1cccc(Cl)c1)N1CCNc2ccccc21,> 100 µM,,
1.11 µM,O=C(Nc1ccnc(Cl)c1)N1CCN(C(=O)Nc2ccc(F)c(Cl)c2)c2ccccc21,> 20 µM,,
0.97 µM,O=C(Nc1ccc(F)c(Cl)c1)N1CCc2ccccc21,> 100 µM,,
0.93 µM,O=C(Nc1cc(F)c(F)c(Cl)c1)N1CCNc2ccccc21,> 100 µM,,
0.78 µM,O=C(Nc1ccc(F)c(Cl)c1)N1c2ccccc2NCC1c1ccccc1 (stereo unspecified),> 50 µM,,
0.77 µM,O=C(Nc1cc(Cl)ccc1F)N1CCNc2ccccc21,> 100 µM,,
0.65 µM,O=C(Nc1cccc(Cl)c1)N1CCN(C(=O)Nc2ccc(F)c(Cl)c2)c2ccccc21,> 100 µM,,
0.63 µM,O=C(Nc1cc(F)c(F)c(F)c1)N1CCNc2ccccc21,> 100 µM,,
0.52 µM,N#Cc1cc(NC(=O)N2CCNc3ccccc32)ccc1F,> 20 µM,,
0.39 µM,O=C(Nc1ccc(F)c(F)c1)N1c2ccccc2NCC1CN1CCC(F)(F)CC1 (stereo unspecified),> 50 µM,,
0.35 µM,O=C(Nc1cccc(Cl)c1)N1c2ccccc2NCC1CN1CCC(F)(F)CC1 (stereo unspecified),> 50 µM,,
0.34 µM,O=C(Nc1ccc(F)c(C(F)(F)F)c1)N1c2ccccc2NCC1CN1CCC(F)(F)CC1 (stereo unspecified),31.4 µM,,
0.32 µM,O=C(Nc1ccc(F)c(C(F)(F)F)c1)N1CCNc2ccccc21,> 20 µM,,
0.32 µM,O=C(Nc1cc(F)c(F)c(F)c1)N1CCN(C(=O)Nc2ccc(F)c(Cl)c2)c2ccccc21,> 20 µM,,
0.29 µM,O=C(Nc1cc(F)c(F)c(F)c1)N1c2ccccc2NCC1CN1CCC(F)(F)CC1 (stereo unspecified),> 50 µM,,
0.28 µM,O=C(Nc1ccc(F)c(Cl)c1)N1c2ccccc2NCC1CN1CCC(F)(F)CC1 (stereo unspecified),> 50 µM,,
0.27 µM,Cc1cc(NC(=O)N2c3ccccc3NCC2CN2CCC(F)(F)CC2)ccc1F (stereo unspecified),> 50 µM,,
0.24 µM,Cc1cc(NC(=O)N2CCNc3ccccc32)ccc1F,> 20 µM,,
0.19 µM,O=C(Nc1ccc(F)c(C(F)F)c1)N1CCNc2ccccc21,> 20 µM,,
